Data set [1] relates to Mus musculus. As to the kind of experiment: Tested for plasma concentration in tumor-bearing mice after 1 day by intravenous administration at 1 umol/kg. The data set is classed as functional. In outline:
(§1)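 Male BALB/c AnN mice carrying intradermal EMT-6 tumours on the hind thighs (2×10^5 cells; used 6-8 days later at 4-8 mm diameter) received 1 μmol/kg iv via the tail vein in 10% Cremophor emulsion. Plasma from orbital-sinus blood and excised tissue were extracted with DMF overnight at 37 °C, then centrifuged. Dye was read by fluorescence (ex 766, em 780 nm) against per-tissue calibration curves. Mean with SE, n = 3.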

Data set [2] has as its system Mus musculus. As to the kind of experiment: Tested for plasma concentration in tumor-bearing mice after 1 hour by intravenous administration at 1 umol/kg. The data set is classed as functional. In outline:
as §1

For data set [3], the system named is Mus musculus. As to the kind of experiment: Tested for plasma concentration in tumor-bearing mice after 12 hour by intravenous administration at 1 umol/kg. In kind it is functional. In outline:
as §1

Data set [4] has as its system Mus musculus. As to the kind of experiment: Tested for plasma concentration in tumor-bearing mice after 2 day by intravenous administration at 1 umol/kg. In kind it is functional. In outline: as §1
Data set [5] concerns Mus musculus. As to the kind of experiment: Tested for plasma concentration in tumor-bearing mice after 3 hour by intravenous administration at 1 umol/kg. The data set is classed as functional. In outline: as §1
The test system of data set [6] is Mus musculus. As to the kind of experiment: Tested for plasma concentration in tumor-bearing mice after 3 day by intravenous administration at 1 umol/kg. The data set is classed as functional. In outline: as §1
Data set [7] relates to Mus musculus. As to the kind of experiment: Tested for plasma concentration in tumor-bearing mice after 6 hour by intravenous administration at 1 umol/kg. The data set is classed as functional. The method, boiled down:
as §1

For data set [8], the system named is Mus musculus. As to the kind of experiment: Tested for plasma concentration in tumor-bearing mice after 7 day by intravenous administration at 1 umol/kg. The data set is classed as functional. The method, boiled down:
as §1

Data set [9] concerns Mus musculus. As to the kind of experiment: Mean tissue uptake in skin determined in tumor-bearing mice after 7 days by intravenous administration at 1 umol/kg. The data set is classed as functional. In outline:
as §1

Data set [10] relates to Mus musculus. As to the kind of experiment: Mean tissue uptake in tumor determined in tumor-bearing mice after 1 day by intravenous administration at 1 umol/kg. The data set is classed as functional. In outline: as §1
The subject of data set [11] is Mus musculus. As to the kind of experiment: Mean tissue uptake in tumor determined in tumor-bearing mice after 1 hour by intravenous administration at 1 umol/kg. The data set is classed as functional. The method, boiled down:
as §1

Data set [12] has as its system Mus musculus. As to the kind of experiment: Mean tissue uptake in tumor determined in tumor-bearing mice after 12 hour by intravenous administration at 1 umol/kg. The data set is classed as functional. In outline: as §1
Data set [13] deals with Mus musculus. As to the kind of experiment: Mean tissue uptake in tumor determined in tumor-bearing mice after 2 day by intravenous administration at 1 umol/kg. In kind it is functional. The method, boiled down:
as §1

The subject of data set [14] is Mus musculus. As to the kind of experiment: Mean tissue uptake in tumor determined in tumor-bearing mice after 3 hour by intravenous administration at 1 umol/kg. In kind it is functional. In outline:
as §1

The test system of data set [15] is Mus musculus. As to the kind of experiment: Mean tissue uptake in tumor determined in tumor-bearing mice after 3 day by intravenous administration at 1 umol/kg. In kind it is functional. In outline: as §1
For data set [16], the system named is Mus musculus. As to the kind of experiment: Mean tissue uptake in tumor determined in tumor-bearing mice after 7 day by intravenous administration at 1 umol/kg. In kind it is functional. The method, boiled down:
as §1

In data set [17] the test system is Mus musculus. As to the kind of experiment: Mean tissue uptake in muscle determined in tumor-bearing mice after 1 hour by intravenous administration at 1 umol/kg. In kind it is functional. The method, boiled down: as §1
The test system of data set [18] is Mus musculus. As to the kind of experiment: Mean tissue uptake in muscle determined in tumor-bearing mice after 12 hour by intravenous administration at 1 umol/kg. The data set is classed as functional. The method, boiled down:
as §1

The subject of data set [19] is Mus musculus. As to the kind of experiment: Mean tissue uptake in muscle determined in tumor-bearing mice after 1 day by intravenous administration at 1 umol/kg. The data set is classed as functional. In outline:
as §1

The test system of data set [20] is Mus musculus. As to the kind of experiment: Mean tissue uptake in muscle determined in tumor-bearing mice after 2 day by intravenous administration at 1 umol/kg. The data set is classed as functional. In outline: as §1
For data set [21], the system named is Mus musculus. As to the kind of experiment: Mean tissue uptake in muscle determined in tumor-bearing mice after 3 hour by intravenous administration at 1 umol/kg. The data set is classed as functional. In outline:
as §1

For data set [22], the system named is Mus musculus. As to the kind of experiment: Mean tissue uptake in muscle determined in tumor-bearing mice after 3 days by intravenous administration at 1 umol/kg. In kind it is functional. In outline: as §1
The subject of data set [23] is Mus musculus. As to the kind of experiment: Mean tissue uptake in muscle determined in tumor-bearing mice after 6 hour by intravenous administration at 1 umol/kg. In kind it is functional. In outline:
as §1

The subject of data set [24] is Mus musculus. As to the kind of experiment: Mean tissue uptake in muscle determined in tumor-bearing mice after 7 days by intravenous administration at 1 umol/kg. The data set is classed as functional. In outline: as §1
Data set [25] deals with Mus musculus. As to the kind of experiment: Mean tissue uptake in skin determined in tumor-bearing mice after 12 hr by intravenous administration at 1 umol/kg. In kind it is functional. The method, boiled down: as §1
Data set [26] concerns Mus musculus. As to the kind of experiment: Mean tissue uptake in skin determined in tumor-bearing mice after 1 day by intravenous administration at 1 umol/kg. The data set is classed as functional. In outline:
as §1

Data set [27] concerns Mus musculus. As to the kind of experiment: Mean tissue uptake in skin determined in tumor-bearing mice after 1 hr by intravenous administration at 1 umol/kg. In kind it is functional. In outline: as §1
Data set [28] relates to Mus musculus. As to the kind of experiment: Mean tissue uptake in skin determined in tumor-bearing mice after 2 day by intravenous administration at 1 umol/kg. In kind it is functional. In outline:
as §1

In data set [29] the test system is Mus musculus. As to the kind of experiment: Mean tissue uptake in skin determined in tumor-bearing mice after 3 days by intravenous administration at 1 umol/kg. In kind it is functional. In outline: as §1
Data set [30] has as its system Mus musculus. As to the kind of experiment: Mean tissue uptake in skin determined in tumor-bearing mice after 3 hr by intravenous administration at 1 umol/kg. In kind it is functional. In outline: as §1
The subject of data set [31] is Mus musculus. As to the kind of experiment: Mean tissue uptake in skin determined in tumor-bearing mice after 6 hr by intravenous administration at 1 umol/kg. In kind it is functional. In outline:
as §1

The nature of data set [32]: Tumor/muscle uptake ratio after 12 hr. In kind it is functional, Muscle tissue. In outline:
(§2)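 The ratio of tumour uptake (μg/g) to muscle uptake (μg/g), or to plasma concentration (μg/mL), was taken at each time point. Mice were EMT-6-bearing BALB/c (n = 3) given 1 μmol/kg iv in 10% Cremophor emulsion. Dye was measured by fluorescence (ex 766, em 780 nm) in DMF extracts and quantified against tissue-specific calibration curves.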

Data set [33] is described as follows: Tumor/muscle uptake ratio after 1 day. The data set is classed as functional, Muscle tissue. The method, boiled down: as §2
Data set [34] is described as follows: Tumor/muscle uptake ratio after 1 hr. In kind it is functional, Muscle tissue. In outline: as §2
Data set [35] in a line: Tumor/muscle uptake ratio after 2 day. The data set is classed as functional, Muscle tissue. The method, boiled down: as §2
A short description of data set [36]: Tumor/muscle uptake ratio after 3 days. The data set is classed as functional, Muscle tissue. In outline:
as §2

Data set [37] in a line: Tumor/muscle uptake ratio after 3 hr. In kind it is functional, Muscle tissue. The method, boiled down:
as §2

Data set [38] in a line: Tumor/muscle uptake ratio after 6 hr. In kind it is functional, Muscle tissue. In outline: as §2
The nature of data set [39]: Tumor/muscle uptake ratio after 7 days. In kind it is functional, Muscle tissue. The method, boiled down: as §2
The nature of data set [40]: Tumor/plasma uptake ratio after 1 day. In kind it is functional. In outline:
as §2

The nature of data set [41]: Tumor/plasma uptake ratio after 1 hr. In kind it is functional. The method, boiled down: as §2
Data set [42] is described as follows: Tumor/plasma uptake ratio after 2 day. In kind it is functional. In outline:
as §2

Data set [43] in a line: Tumor/plasma uptake ratio after 3 days. The data set is classed as functional. The method, boiled down: as §2
Data set [44] can be described thus: Tumor/plasma uptake ratio after 3 hr. In kind it is functional. The method, boiled down:
as §2

Data set [45] can be described thus: Tumor/plasma uptake ratio after 6 hr. In kind it is functional. The method, boiled down: as §2
The test system of data set [46] is Mus musculus. As to the kind of experiment: Mean tissue uptake in tumor determined in tumor-bearing mice after 6 hour by intravenous administration at 1 umol/kg. In kind it is functional. In outline:
as §1

Data set [47] is described as follows: Tumor/plasma uptake ratio after 12 hr. In kind it is functional. The method, boiled down:
as §2

Data set [48] is described as follows: Tested for extracellular drug concentration required to kill 50 percent of V-79 cells after one hour incubation period. Conditions: Chinese hamster, V79 cells; read-out: LD50.
The nature of data set [49]: Tested for extracellular drug concentration required to kill 50 percent of V-79 cells after one hour incubation period and subsequent exposure red light. The note with it: Chinese hamster, V79 cells; read-out: LD50.

The source of these data is ChEMBL document CHEMBL1127321, “Synthesis and photodynamic activities of silicon 2,3-naphthalocyanine derivatives” (J Med Chem, 1994).

Take `CC(C)C(C)(C)[Si](C)(C)O[Si]1(O[Si](C)(C)C(C)(C)C(C)C)n2c3c4cc5ccccc5cc4c2/N=C2N=C(/N=c4/c5cc6ccccc6cc5/c(n41)=N/C1=NC(=N\3)/c3cc4ccccc4cc31)c1cc3ccccc3cc1\2`: the Blood clearance is 2.06 µg/mL in data set [1]; 12.94 µg/mL in data set [2]; 5.51 µg/mL in data set [3]; 0.21 µg/mL in data set [4]; 11.28 µg/mL in data set [5]; 0.02 µg/mL in data set [6]. Besides, the results for the Blood clearance in data set [7] and in data set [8] were 9.12 µg/mL and 0 µg/mL, respectively. Further, the Tissue distribution in [9] is 0.35 µg/g; in data set [10], 0.71 µg/g; in [11], 0.43 µg/g; in data set [12], 0.9 µg/g; in [13], 0.73 µg/g; in data set [14], 0.46 µg/g. Moreover, the Tissue distribution in [15] stood at 0.77 µg/g; in [16], 0.51 µg/g; in data set [17], 0.12 µg/g; in data set [18], 0.09 µg/g; in data set [19], 0.11 µg/g; in data set [20] it was 0.08 µg/g. The Tissue distribution in data set [21] stood at 0.32 µg/g; in data set [22] it was 0.13 µg/g; in [23], 0.98 µg/g; in [24], 0.08 µg/g; in data set [25], 0.56 µg/g; in data set [26], 0.46 µg/g. In addition, the Tissue distribution in data set [27] was determined as 0.13 µg/g; in data set [28], 0.43 µg/g; in [29] it was 0.44 µg/g; in data set [30], 0.51 µg/g; in data set [31], 0.36 µg/g; in [46], 0.65 µg/g. Besides, the Ratio in [32] stood at 10; in data set [33], 6.4; in data set [34], 3.6; in data set [35] it was 9.1; in data set [36] it was 5.9; in [37], 1.4. In addition, the Ratio was 0.7 in data set [38]; 6.4 in [39]; 0.34 in data set [40]; 0.03 in data set [41]; 3.5 in data set [42]; 38 in data set [43]. Moreover, the Ratio in data set [44] is reported as 0.04; in data set [45], 0.07; in [47], 0.16. The CC50 at 1 h worked out at 6.5 µM in data set [48] and 5.5 µM in [49].

Regarding `CC(C)(C)[Si](C)(C)O[Si]1(O[Si](C)(C)C(C)(C)C)n2c3c4cc5ccccc5cc4c2/N=C2N=C(/N=c4/c5cc6ccccc6cc5/c(n41)=N/C1=NC(=N\3)/c3cc4ccccc4cc31)c1cc3ccccc3cc1\2`, the CC50 at 1 h in [48] is 36 µM; in [49], 12 µM.

For `CCCCCCCCCCCCCCCCCC[Si](C)(C)O[Si]1(O[Si](C)(C)CCCCCCCCCCCCCCCCCC)n2c3c4cc5ccccc5cc4c2/N=C2N=C(/N=c4/c5cc6ccccc6cc5/c(n41)=N/C1=NC(=N\3)/c3cc4ccccc4cc31)c1cc3ccccc3cc1\2`, the CC50 at 1 h amounted to 4.2 µM in data set [48] and 1.8 µM in data set [49].

Take `CCCCCC[Si](CCCCCC)(CCCCCC)O[Si]1(O[Si](CCCCCC)(CCCCCC)CCCCCC)n2c3c4cc5ccccc5cc4c2/N=C2N=C(/N=c4/c5cc6ccccc6cc5/c(n41)=N/C1=NC(=N\3)/c3cc4ccccc4cc31)c1cc3ccccc3cc1\2`: the CC50 at 1 h was 46 µM in data set [48] and 29 µM in data set [49].
